Assay [1] relates to Mycobacterium tuberculosis. Kind of assay: Antimycobacterial activity against Mycobacterium tuberculosis CNTC My 331/88 ATCC 27294 after 14 days. Type of assay: functional. Conditions: CNTC My 331/88 ATCC 27294, 336 h. The gist of the method:
(§1)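 Sula semi-synthetic medium at 37 °C. Compounds were dissolved in DMSO (max. 5% DMSO in water) and added to the medium at 1000, 500, 250, 125, 62, 31, 16, 8, 4, 2 and 1 μmol L⁻¹. MIC was read after 7, 14 and 21 days of incubation at 37 °C. Strains came from the Czech National Collection of Type Cultures.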

For assay [2], the system named is Mycobacterium tuberculosis. Kind of assay: Antimycobacterial activity against Mycobacterium tuberculosis CNTC My 331/88 ATCC 27294 after 21 days. The class given is functional. Conditions: CNTC My 331/88 ATCC 27294, 504 h. The gist of the method:
as §1

The subject of assay [3] is Mycobacterium avium. Kind of assay: Antimycobacterial activity against Mycobacterium avium CNTC My 330/88 after 14 days. Type of assay: functional. The settings on record: CNTC My 330/88, 336 h. The method, boiled down:
as §1

Assay [4] deals with Mycobacterium avium. Briefly: Antimycobacterial activity against Mycobacterium avium CNTC My 330/88 after 21 days. Type of assay: functional. The settings on record: CNTC My 330/88, 504 h. The gist of the method:
as §1

For assay [5], the system named is Mycobacterium kansasii. Kind of assay: Antimycobacterial activity against Mycobacterium kansasii CNTC My 335/80 after 7 days. The class given is functional. Conditions: 168 h. The method, boiled down:
(§2)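 MIC in Sula semi-synthetic medium at 37 °C. M. kansasii 6509/96 is a clinical isolate; M. kansasii CNTC My 235/80 comes from the Czech national collection. Compounds were dissolved in DMSO (max. 5% DMSO in water) and tested at 1000, 500, 250, 125, 62, 31, 16, 8, 4, 2 and 1 μmol L⁻¹. MIC was read after 7, 14 and 21 days.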

Assay [6] relates to Mycobacterium kansasii. Briefly: Antimycobacterial activity against Mycobacterium kansasii CNTC My 335/80 after 14 days. The class given is functional. The settings on record: 336 h. The gist of the method: as §2
Assay [7] concerns Mycobacterium kansasii. Kind of assay: Antimycobacterial activity against Mycobacterium kansasii CNTC My 335/80 after 21 days. Type of assay: functional. Conditions: 504 h. The method, boiled down:
as §2

For assay [8], the system named is Mycobacterium kansasii. Kind of assay: Antimycobacterial activity against Mycobacterium kansasii 6509/96 isolate after 7 days. The class given is functional. The settings on record: 6509/96, 168 h. The method, boiled down:
as §2

The test system of assay [9] is Mycobacterium kansasii. Kind of assay: Antimycobacterial activity against Mycobacterium kansasii 6509/96 isolate after 14 days. The settings on record: 6509/96, 336 h. The class given is functional. The method, boiled down:
as §2

Assay [10] has as its system Mycobacterium kansasii. Briefly: Antimycobacterial activity against Mycobacterium kansasii 6509/96 isolate after 21 days. The class given is functional. The settings on record: 6509/96, 504 h. The method, boiled down:
as §2

Another assay relates to HepG2. Kind of assay: Cytotoxicity against human HepG2 cells by MTT assay. Type of assay: cell-based. The method, boiled down: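 MTT viability assay in RPMI-1640 without phenol red with 10% FCS and 2 mM L-glutamine, at 37 °C and 5% CO₂. HepG2 seeded at 5×10³ cells/well; fresh human PBMC at 2.0×10⁵ cells/well. After 24 h, cells were exposed overnight in serum-free medium, then given MTT (2 mg mL⁻¹) for 4 h. Formazan dissolved in DMSO, OD540 minus OD620, compared with untreated controls. IC50 taken from dose-response curves; two independent experiments, 4–8 parallels.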

pIC50: −log10 of the molar value. Converted amounts (≈) assume the structure as drawn. Some results are limits rather than exact numbers.

As for `O=C(N/N=C/Nc1ccc(Cl)cc1O)c1ccncc1`, the minimal inhibitory concentration (MIC) in [1] was 2 µM (≈ 0.581 µg/mL); in assay [2], 4 µM (≈ 1.16 µg/mL); in the assay with Mycobacterium avium [3], 250 µM (≈ 72.7 µg/mL); against Mycobacterium avium [4], 500 µM (≈ 145 µg/mL); against Mycobacterium kansasii [5], 250 µM (≈ 72.7 µg/mL); against Mycobacterium kansasii [6] it was 500 µM (≈ 145 µg/mL). Also, the MIC turned out to be 500 µM (≈ 145 µg/mL) against Mycobacterium kansasii [7], 16 µM (≈ 4.65 µg/mL) against Mycobacterium kansasii [8], 16 µM (≈ 4.65 µg/mL) with Mycobacterium kansasii [9] and 32 µM (≈ 9.3 µg/mL) against Mycobacterium kansasii [10].
Regarding `O=C(N/N=C/Nc1ccc(Cl)c(Cl)c1)c1ccncc1`, the MIC in assay [1] was found to be 1 µM (≈ 0.309 µg/mL); in [2], 2 µM (≈ 0.618 µg/mL); against Mycobacterium avium [3], 250 µM (≈ 77.3 µg/mL); against Mycobacterium avium [4] it was 250 µM (≈ 77.3 µg/mL); against Mycobacterium kansasii [5] it was 250 µM (≈ 77.3 µg/mL); in the assay on Mycobacterium kansasii [6], 500 µM (≈ 155 µg/mL). Besides, the minimum inhibitory concentration (MIC) amounted to 500 µM (≈ 155 µg/mL) against Mycobacterium kansasii [7], 8 µM (≈ 2.47 µg/mL) with Mycobacterium kansasii [8], 16 µM (≈ 4.95 µg/mL) in the assay on Mycobacterium kansasii [9] and 16 µM (≈ 4.95 µg/mL) against Mycobacterium kansasii [10].
`O=C(N/N=C/Nc1ccc(F)c(F)c1)c1ccncc1`: the MIC in assay [1] was found to be 2 µM (≈ 0.552 µg/mL); in [2] it was 2 µM (≈ 0.552 µg/mL); in the assay on Mycobacterium avium [3] it was 250 µM (≈ 69.1 µg/mL); with Mycobacterium avium [4], 250 µM (≈ 69.1 µg/mL); with Mycobacterium kansasii [5] it was 250 µM (≈ 69.1 µg/mL); with Mycobacterium kansasii [6] it was 500 µM (≈ 138 µg/mL). Moreover, the minimum inhibitory concentration (MIC) in the assay with Mycobacterium kansasii [7] was determined as 1000 µM (≈ 276 µg/mL); against Mycobacterium kansasii [8] it was 8 µM (≈ 2.21 µg/mL); in the assay on Mycobacterium kansasii [9], 16 µM (≈ 4.42 µg/mL); in the assay on Mycobacterium kansasii [10] it was 32 µM (≈ 8.84 µg/mL).
As to `O=C(N/N=C/Nc1ccc(F)c(Cl)c1)c1ccncc1`, the MIC stood at 1 µM (≈ 0.293 µg/mL) in assay [1]; 2 µM (≈ 0.585 µg/mL) in [2]; 250 µM (≈ 73.2 µg/mL) in the assay with Mycobacterium avium [3]; 500 µM (≈ 146 µg/mL) in the assay on Mycobacterium avium [4]; 250 µM (≈ 73.2 µg/mL) with Mycobacterium kansasii [5]; 1000 µM (≈ 293 µg/mL) against Mycobacterium kansasii [6]. For the same molecule, the MIC against Mycobacterium kansasii [7] is > 1000 µM; in the assay on Mycobacterium kansasii [8], 16 µM (≈ 4.68 µg/mL); in the assay on Mycobacterium kansasii [9], 16 µM (≈ 4.68 µg/mL); against Mycobacterium kansasii [10], 32 µM (≈ 9.37 µg/mL).
With `O=C(N/N=C/Nc1cccc(C(F)(F)F)c1)c1ccncc1`, the minimal inhibitory concentration (MIC) in assay [1] stood at 1 µM (≈ 0.308 µg/mL); in assay [2], 1 µM (≈ 0.308 µg/mL); in the assay with Mycobacterium avium [3] it was 500 µM (≈ 154 µg/mL); against Mycobacterium avium [4], 1000 µM (≈ 308 µg/mL); against Mycobacterium kansasii [5], 125 µM (≈ 38.5 µg/mL); with Mycobacterium kansasii [6], 250 µM (≈ 77.1 µg/mL). The MIC was 1000 µM (≈ 308 µg/mL) against Mycobacterium kansasii [7], 16 µM (≈ 4.93 µg/mL) against Mycobacterium kansasii [8], 16 µM (≈ 4.93 µg/mL) in the assay with Mycobacterium kansasii [9] and 32 µM (≈ 9.86 µg/mL) in the assay with Mycobacterium kansasii [10].
With `O=C(N/N=C/Nc1ccc(Cl)cc1)c1ccncc1`, the MIC in assay [1] amounted to 1 µM (≈ 0.275 µg/mL); in assay [2], 1 µM (≈ 0.275 µg/mL); against Mycobacterium avium [3], 500 µM (≈ 137 µg/mL); with Mycobacterium avium [4] it was 1000 µM (≈ 275 µg/mL); in the assay on Mycobacterium kansasii [5], 125 µM (≈ 34.3 µg/mL); against Mycobacterium kansasii [6] it was 250 µM (≈ 68.7 µg/mL). In addition, the MIC was found to be 1000 µM (≈ 275 µg/mL) in the assay on Mycobacterium kansasii [7], 16 µM (≈ 4.4 µg/mL) in the assay with Mycobacterium kansasii [8], 32 µM (≈ 8.79 µg/mL) against Mycobacterium kansasii [9] and 32 µM (≈ 8.79 µg/mL) against Mycobacterium kansasii [10].
With `O=C(N/N=C/Nc1ccc(Br)cc1)c1ccncc1`, the MIC turned out to be 2 µM (≈ 0.638 µg/mL) in [1]; 4 µM (≈ 1.28 µg/mL) in assay [2]; 500 µM (≈ 160 µg/mL) with Mycobacterium avium [3]; 500 µM (≈ 160 µg/mL) in the assay on Mycobacterium avium [4]; 125 µM (≈ 39.9 µg/mL) in the assay with Mycobacterium kansasii [5]; 250 µM (≈ 79.8 µg/mL) against Mycobacterium kansasii [6]. Also, the MIC against Mycobacterium kansasii [7] amounted to 500 µM (≈ 160 µg/mL); against Mycobacterium kansasii [8], 32 µM (≈ 10.2 µg/mL); in the assay on Mycobacterium kansasii [9], 32 µM (≈ 10.2 µg/mL); against Mycobacterium kansasii [10], 32 µM (≈ 10.2 µg/mL).
`O=C(N/N=C/Nc1cccc([N+](=O)[O-])c1)c1ccncc1`: the MIC in assay [1] was determined as 2 µM (≈ 0.571 µg/mL); in [2], 2 µM (≈ 0.571 µg/mL); against Mycobacterium avium [3] it was 250 µM (≈ 71.3 µg/mL); in the assay with Mycobacterium avium [4], 500 µM (≈ 143 µg/mL); against Mycobacterium kansasii [5] it was 125 µM (≈ 35.7 µg/mL); against Mycobacterium kansasii [6], 250 µM (≈ 71.3 µg/mL). Besides, the MIC in the assay with Mycobacterium kansasii [7] amounted to 500 µM (≈ 143 µg/mL); with Mycobacterium kansasii [8] it was 8 µM (≈ 2.28 µg/mL); against Mycobacterium kansasii [9] it was 16 µM (≈ 4.56 µg/mL); in the assay on Mycobacterium kansasii [10], 16 µM (≈ 4.56 µg/mL).
In the case of `NNC(=O)c1ccncc1` [ISONIAZID], the MIC in assay [1] is 1 µM (≈ 0.137 µg/mL); in assay [2] it was 1 µM (≈ 0.137 µg/mL); against Mycobacterium avium [3], > 250 µM; in the assay with Mycobacterium avium [4] it was > 250 µM; with Mycobacterium kansasii [5], > 250 µM; against Mycobacterium kansasii [6], > 250 µM. Further, the minimum inhibitory concentration (MIC) is > 250 µM with Mycobacterium kansasii [7], 2 µM (≈ 0.274 µg/mL) against Mycobacterium kansasii [8], 4 µM (≈ 0.549 µg/mL) against Mycobacterium kansasii [9] and 4 µM (≈ 0.549 µg/mL) in the assay on Mycobacterium kansasii [10]. The pIC50 in the assay with HepG2 was < 3.00.

The record behind these values is ChEMBL document CHEMBL1909504, “New series of isoniazid hydrazones linked with electron-withdrawing substituents” (Eur J Med Chem, 2011).
